Screens from PubChem.
Only some compounds are listed: those with a hit (about 1.5% of all), similar ones and a draw of the others.
Jurkat NFkB inh = inhibitors of the PMA/ionomycin-induced NF-kB reporter in Jurkat cells | PMA/ionomycin-induced NF-kB luciferase reporter, luminescence | inhibition, % at 4 µM | 330,000 tested, 0.53% active | AID 435003; in the data active means inhibition above about 50%
NR2E3 ag-1 = activates human NR2E3 receptor; 360,000 tested, 0.35% active; CHO-S Gal4-NCOR/VP16-NR2E3 two-hybrid, luciferase; AID 602229; inhibition of corepressor binding, % at 3.98 µM;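 active means inhibition above the mean of all tested compounds plus 3 SD, cut at about 70% in these data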;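 further: 0% = DMSO with NR2E3 transfected cells and 100% = cells lacking NR2E3 construct; higher means lower luciferase signal from less NR2E3 corepressor binding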
GASC-1 inh = blocks human GASC-1 demethylase activity | GST-JMJD2C(1-420) H3K9me3 demethylation, DELFIA europium | Q9H3R0 | 330,000 tested, 0.069% active | AID 2099 | inhibition, % at 2.35 µM;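 active means more than half of a compound's replicate wells show inhibition beyond 50%, single wells judged on their own value; inconclusive means some, but no more than half, of replicates pass 50% inhibition; inactive means no replicate passes 50% inhibition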;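 further: signal counts dimethyl H3K9 product captured on neutravidin plate; 0% = median of DMSO wells and 100% = 0.3 times that DMSO median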
Target sequence (Q9H3R0 1-420 limits assumed): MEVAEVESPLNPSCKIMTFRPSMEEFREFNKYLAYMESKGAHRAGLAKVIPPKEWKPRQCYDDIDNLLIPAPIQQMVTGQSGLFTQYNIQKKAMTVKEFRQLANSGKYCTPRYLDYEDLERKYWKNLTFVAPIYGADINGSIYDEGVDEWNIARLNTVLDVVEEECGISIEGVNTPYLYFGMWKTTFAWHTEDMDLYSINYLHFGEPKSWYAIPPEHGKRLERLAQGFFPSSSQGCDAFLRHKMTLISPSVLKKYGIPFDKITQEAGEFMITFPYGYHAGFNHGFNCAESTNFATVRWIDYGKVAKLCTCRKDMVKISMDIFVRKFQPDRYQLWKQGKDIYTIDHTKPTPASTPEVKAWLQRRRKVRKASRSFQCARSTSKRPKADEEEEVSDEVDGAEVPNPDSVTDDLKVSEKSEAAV
GalR3 antagonist = human GalR3 antagonism | 360,000 tested, 0.44% active | HEK293 GalR3-CNG cAMP membrane potential fluorescence; galR3 body fused to GalR1 C-terminus | inhibition, % at 3 µM | O60755;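 active means inhibition above the screen-wide average plus 3 SD, cut at about 13% in these data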;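 further: forskolin and galanin both at EC90 stimulate the cells; cAMP rise reported by CNG channel membrane potential dye signal; 0% = forskolin plus galanin with DMSO and 100% = forskolin alone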
697 NFkB inh = lowers PMA/ionomycin-induced NF-kB signal in 697 B cells; 697 B-cell NF-kB luciferase reporter, 16 h; inhibition, % at 4 µM; 330,000 tested, 0.33% active; AID 435022; in the data active means inhibition above about 35%
NR2E3 ag-2 = NR2E3 (human) agonism | 320,000 tested, 0.12% active | AID 2300 | Q9Y5X4 | inhibition of corepressor binding, % at 4.78 µM | GST-NR2E3/biotin-RetCOR TR-FRET, 1536-well;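 active means percent inhibition above the cutoff of mean plus 3 SD of all tested compounds, set per screening campaign, cut at about 20% in these data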;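 further: 0% = DMSO wells and 100% = biotin wells as full block of FRET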
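Format: 1536-well format; test system: GST-NR2E3 and biotin-RetCOR proteins; read-out basis: percent inhibition of TR-FRET ratio; timing: 5 h incubation at 4 °C; detection: time-resolved FRET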
GalR3 antag conf = confirmation of human galanin receptor 3 antagonists; shares compounds with GalR3 antagonist; HEK293 GalR3 CNG cAMP biosensor, membrane potential fluorescence; galR3 fused to GalR1 carboxy tail; challenged with forskolin and galanin at EC90; inhibition, % at 3 µM; 1,600 tested, 59% active; AID 652245;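 active means inhibition above the primary screen's cutoff, the mean inhibition of all screened compounds plus 3 SD, cut at about 13% in these data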;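 further: 0% = forskolin plus galanin and 100% = forskolin alone with DMSO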
HEK-CNG parental = counter-screen for GalR3 antagonists: nonspecific agonists in parental HEK-CNG cells; 1,600 tested, 10% active; activation, % at 3 µM; shares compounds with GalR3 antagonist; HEK293-CNG parental cells, cAMP membrane potential fluorescence; normalised: DMSO wells 0%, forskolin wells 100%; in the data active means activation above about 1.3%
An asterisk follows results filed as active; u = inconclusive; x = not tested or not shown.

SMILES	Jurkat NFkB inh	NR2E3 ag-1	GASC-1 inh	GalR3 antagonist	697 NFkB inh	NR2E3 ag-2	GalR3 antag conf	HEK-CNG parental
CC(C)(C)NC(=O)COC(=O)c1snc(C(=O)NC2CCCCC2)c1N	12	24	9	101*	-14	2	123*	-1
C[C@@H]1CN[C@H](CCO)/C1=C\c1ccccc1	x	6	x	-8	x	x	x	x
O=C(NCc1ccc(Cl)s1)C1CCC(=O)N(CCc2cccc(F)c2)C1 (configuration not stated)	2	-4	-10	2	11	-2	x	x
CSc1ccccc1NC(=O)c1cnc2scc(C)n2c1=O	-17	-51	1	23*	-23	0	5	0
O=C(/C=C/c1cccc([N+](=O)[O-])c1)N1CCN(S(=O)(=O)c2cccs2)CC1	16	-15	0	-4	25	9	x	x
CCCCN1/C(=C/c2cccc[n+]2C)Sc2cc(NC(C)=O)ccc21	-9	-16	36	-9	6	-3	x	x
COc1cccc(-n2c(CN3CCN(c4ccccc4)CC3)nc3ccc([N+](=O)[O-])cc3c2=O)c1	3	-25	-3	11	-8	-1	x	x
COc1ccccc1C(=O)Nc1ccc(C2=NNC(=O)CC2C)cc1 (configuration not stated)	-10	-9	-21	73*	-30	5	73*	0
CC(=O)NC(=S)Nc1ccc(NC(=S)NC(=O)/C=C/c2ccco2)cc1	36	11	9	-2	-2	-2	x	x
O=C(COc1cccnc1[N+](=O)[O-])NCc1ccccc1	-12	-25	-22	-8	-26	7	x	x
CCOC(=O)Cn1c(=O)c(-c2ccccc2N)nc2ccccc21	-12	-7	25	0	20	0	x	x
COc1cc(OC)c2cc[nH]c2c1	-10	-6	-9	18*	-20	0	5	0
O=C(Cn1nc(-c2ccc(N3CCOCC3)c([N+](=O)[O-])c2)c2ccccc2c1=O)N1CCCCC1	-9	29	2	15*	2	-1	60*	0
CCCCNC(=O)N(CC)c1c(N)n(Cc2ccccc2)c(=O)[nH]c1=O	-10	-14	-2	13*	0	5	3	0
CC(=O)Nc1cccc(NC=C(C#N)C#N)c1	16	-9	-2	15*	20	1	-5	0
COc1ccc(NC(=O)CSc2ncccc2C(=O)OC(C)C)cc1OC	22	36	-2	28*	0	3	13*	0
CC12CCC(C/C1=N\N=C1\NC(=O)/C(=C\c3ccc(Cl)cc3)S1)C2(C)C (configuration not stated)	-8	2	11	17*	-40	3	-16	34*
COc1ccc(NCc2nnc(SCC(=O)Nc3ccccc3)n2C)cc1	-15	-3	-3	x	3	1	-1	0
CN(C[C@H](Cc1ccccc1)N(C[C@H](Cc1ccccc1)N(CC1(c2ccccc2)CC1)N=O)N=O)N=O	-5	19	0	-8	6	3	x	x
Cc1cc(-c2ccccc2)cc(=O)[nH]1	x	-28	x	19*	x	x	12	0
COc1ccc(-c2cc([C@H]3[C@@H]4C=CCC[C@@]4(C)C(=O)N3Cc3ccccc3)ccc2F)cc1OC	24	3	-2	20*	-9	1	12	1
COc1ccc(N2CCN(C(=O)C3CCN(S(=O)(=O)c4ccc5c(c4)CC(C)N5C(=O)C4CC4)CC3)CC2)cc1 (configuration not stated)	x	x	x	-2	x	x	x	x
COC(=O)c1ccc2nc(NC(=O)C(C)C)sc2c1	-70	-91	14	-6	-129	-2	x	x
CC1(C)CC(=O)c2c(Cc3ccccc3)noc2C1	-14	-24	5	20*	-1	3	4	1.3*
Cc1ccccc1-c1cccc([C@@H]2C[C@H]3[C@H](CON3C)CN2C(=O)C(C)(C)C)c1	x	10	x	-6	x	x	x	x
SMILES	Jurkat NFkB inh	NR2E3 ag-1	GASC-1 inh	GalR3 antagonist	697 NFkB inh	NR2E3 ag-2	GalR3 antag conf	HEK-CNG parental
O=c1[nH]c2cc(Cl)c([N+](=O)[O-])nc2[nH]1	13	-5	9	24*	-17	-1	24*	0
O=[N+]([O-])/C(C(Cl)=C(Cl)Cl)=C(/Sc1ccccc1)N1CCCCC1	9	4	-10	-1	2	1	x	x
COc1ccc(C(O)c2nccc3cc(OC)c(OC)cc23)cc1OC (configuration not stated)	10	-5	29	17*	3	2	1	0
CCOC(=O)C1CCN(C(=O)Cc2cccc3ccccc23)CC1	-2	-10	1	16*	12	3	0	0
COC(=O)C(=Cc1ccccc1[N+](=O)[O-])C(=O)OC	13	6	6	-6	-16	-4	x	x
COc1cccc(C2=NN(C(=O)c3cccs3)C(O)(C(F)(F)F)C2)c1 (configuration not stated)	-7	-9	1	13*	12	1	3	1
Cc1ccnc(Nc2nc(-c3sc(C)nc3C)cs2)c1	4	8	9	32*	-166	0	36*	0
CCCN(CC(=O)Nc1ccccc1OC)C(=O)Cn1c(=O)oc2ccccc21	x	-6	x	-4	x	x	x	x
Nc1ccc2c(c1)Cc1cc([N+](=O)[O-])ccc1-2	-34	-26	6	-3	-41	-2	x	x
CCOC(=O)Nc1cccc(NC(=O)c2ccccc2F)c1	3	-19	5	19*	6	1	-3	0
COc1cccc(/C=C2\SC(=S)N(CCC(=O)Nc3ccc(O)cc3)C2=O)c1	-5	-17	2	-2	-5	0	x	x
CCC1=Nc2cc(C(=O)NCC3CCCO3)ccc2Sc2ccc(Cl)cc21 (configuration not stated)	37	-8	9	16*	-18	-1	9	0
